Beta cell apopt: beta cell apoptosis inhibition; INS-1E cytokine-induced death, ATP luminescence, 48 h; percent of positive-control rescue, neutral wells zero; protection from apoptosis, % (test concentration not listed); 300,000 compounds, 0.8% hits; AID 435005;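 active = Every replicate reaches about 75%, or at least half do and their mean reaches it too, limit read from the data; inconclusive = At least half of replicates reach the limit but their mean does not; inactive = Under half of replicates reach the limit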;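 note: higher means more ATP so stronger rescue from cytokine killing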
CSC inhib: cancer stem cell inhibition; inhibition, % at 7.5 µM; cancer stem cell-like cells viability, luminescence; 300,000 compounds, 1.1% hits; in the data active = inhibition above about 75%; inconclusive = no clear call, values can overlap the other calls; tested in HMLE shEcad cells
Calb FLC: C. albicans growth modulation with fluconazole | C. albicans CaCi-2 (fluconazole-resistant clinical isolate) + fluconazole, Alamar Blue growth, 48 h | growth inhibition, % (no concentration beside the values) | 300,000 compounds, 0.57% hits;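 active = growth inhibition above about 58% in most replicates, limit read from the data, passing the limit was not always enough; inconclusive = exactly half the replicates above a set limit; inactive = most replicates below a set limit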;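 note: all wells also contain fluconazole at 8 µg/ml as a sub-toxic cotreatment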
Mdm2-MdmX inh: inhibitors of human Mdm2/MdmX interaction. O15151+Q00987. SaOS-2 split-luciferase Mdm2/MdmX complementation, luminescence. inhibition, % at 8 µM. 330,000 compounds, 3% hits. AID 485346;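 active = inhibition of at least 50% at 8 µM in the primary screen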
Target sequence (O15151 whole entry, looked up): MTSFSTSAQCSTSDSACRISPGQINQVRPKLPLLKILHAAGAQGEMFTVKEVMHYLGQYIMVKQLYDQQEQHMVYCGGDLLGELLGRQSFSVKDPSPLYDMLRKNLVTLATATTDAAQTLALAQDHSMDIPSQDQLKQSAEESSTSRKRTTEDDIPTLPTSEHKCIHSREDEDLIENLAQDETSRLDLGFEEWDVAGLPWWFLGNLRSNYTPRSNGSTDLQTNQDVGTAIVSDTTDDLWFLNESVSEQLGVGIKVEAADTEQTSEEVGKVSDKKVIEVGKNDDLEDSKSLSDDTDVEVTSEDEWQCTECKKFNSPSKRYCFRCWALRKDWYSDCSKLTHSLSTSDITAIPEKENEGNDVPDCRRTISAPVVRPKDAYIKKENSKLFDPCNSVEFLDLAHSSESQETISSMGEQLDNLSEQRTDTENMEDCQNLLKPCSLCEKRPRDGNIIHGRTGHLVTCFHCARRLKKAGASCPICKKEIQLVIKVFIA
Target sequence (Q00987 whole entry, looked up): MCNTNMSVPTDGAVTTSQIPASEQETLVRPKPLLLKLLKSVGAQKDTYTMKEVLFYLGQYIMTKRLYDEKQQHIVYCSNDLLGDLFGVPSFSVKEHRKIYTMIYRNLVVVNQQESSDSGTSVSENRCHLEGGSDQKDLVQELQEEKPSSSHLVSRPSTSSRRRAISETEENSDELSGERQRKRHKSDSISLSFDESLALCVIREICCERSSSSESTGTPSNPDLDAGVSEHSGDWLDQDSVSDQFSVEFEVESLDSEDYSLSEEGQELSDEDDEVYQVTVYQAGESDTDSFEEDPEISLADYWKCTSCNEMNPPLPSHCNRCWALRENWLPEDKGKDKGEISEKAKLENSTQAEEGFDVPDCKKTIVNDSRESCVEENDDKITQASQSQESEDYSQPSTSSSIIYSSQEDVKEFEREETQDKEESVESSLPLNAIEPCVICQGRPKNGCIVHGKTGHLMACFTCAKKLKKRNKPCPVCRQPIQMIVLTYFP
SKKanGAS inh: inhibitors of SKKanGAS S. pyogenes growth in kanamycin (SK-promoter or general growth effect); BacTiter-Glo, 6 h; inhibition, % at 7.5 µM; 300,000 compounds, 1.3% hits;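 active = mean replicate score, as percent of positive control median, at least 50; inconclusive = mean below 50 but one replicate at or above 50; inactive = mean and every replicate below 50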;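 note: strain carries kanamycin resistance gene driven by streptokinase promoter and grows in 40 µg/ml kanamycin; loss of luminescence reflects streptokinase promoter inhibition or plain growth inhibition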
T cruzi repl: T. cruzi replication inhibition | T. cruzi beta-gal in NIH3T3, luminescence, 90 h | inhibition, % (no concentration beside the values) | 300,000 compounds, 1.4% hits;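 active = mean inhibition across valid replicates above about 55%, limit read from the data; inconclusive = mean below that limit but half or more replicates reach it; inactive = mean below it, under half of replicates reach it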;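 note: signal also drops with host cell toxicity which is not excluded here; higher percent means less beta-gal luminescence so fewer parasites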
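System – NIH/3T3 host cells with β-galactosidase reporter T. cruzi · Doses – single 50 nL compound addition per well in DMSO · Reagent – 5000 T. cruzi trypomastigotes/well · Medium – Low-serum DMEM with 2% FBS · Timing – ≥90 h infection period, 3 h prior cell attachment · Evaluation – parasite load inhibition, % · Technique – GalScreen luminescence, 60 min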
Hits are given with their value; i = inactive; ? = inconclusive; nt = no result given; + = active, no number. This is a sample that favours compounds with a hit; in the whole collection about 5.7% have one here.

SMILES	Beta cell apopt	CSC inhib	Calb FLC	Mdm2-MdmX inh	SKKanGAS inh	T cruzi repl
COc1cc(C(=O)NNC(=S)NC(=O)c2ccc(Cl)cc2)cc(OC)c1OC	i	i	i	i	93	70
c1cc2cc(-c3c(-c4ccc5c(c4)OCO5)noc3-c3ccsc3)ccc2[nH]1	i	120.8	i	i	i	i
CCn1c(C)nc2cc(C(=O)N/N=C/c3cccc(O)c3O)ccc21	75.8	i	i	i	i	i
CCCCc1nc(NCCO)c(C#N)c2c1CCCC2	i	i	i	i	i	i
O=C(NNC(=O)c1cc(Cl)ccc1O)c1ccc(NS(=O)(=O)c2cccs2)cc1	nt	95.3	84.3	i	i	i
Cc1ccc(-n2nc3c(=O)n(CCCC(=O)NCc4ccco4)nc(C)c3c2C)cc1	i	i	i	i	i	i
Cc1cccc(COc2ccc(/C=N/NC(=O)c3nnn(-c4nonc4N)c3C)cc2)c1	i	i	i	i	i	i
Cc1cc(C)cc(NC(=O)C(OC(=O)c2ccc(NC(=O)CC#N)cc2)c2ccccc2)c1 (stereo unspecified)	i	nt	i	i	57	i
COc1ccc(/C=N/NC(=O)c2ccc[nH]2)cc1	nt	nt	i	i	i	i
Cc1ccc(-c2ccc(=O)n(CC(=O)NCc3ccc(F)cc3)n2)cc1	i	i	i	i	i	i
Cc1ccc(S(=O)(=O)/N=C2/NC(=O)/C(=C\c3cc(Br)cc(Br)c3O)S2)cc1	i	i	122.9	i	nt	nt
O=C(CN1C(=O)NC2(CCCC2)C1=O)Oc1ccc2ccc(=O)oc2c1	i	nt	nt	i	nt	nt
COc1ccc(C(=O)NNc2ccccc2)cc1	i	130.7	i	i	i	i
COC(=O)c1c(C)oc2ccc(N(C(=O)c3ccncc3)S(=O)(=O)c3ccc4ccccc4c3)cc12	105.5	i	i	i	i	i
CC[C@]12c3[nH]c4cc(-c5ccco5)ccc4c3CCN1C(=O)[C@@H](CC(=O)NCCCn1ccnc1)C[C@@H]2C(=O)N1CCN(C(=O)c2ccco2)CC1	nt	nt	nt	i	nt	nt
O=[N+]([O-])c1nn(-c2ccc(Cl)cc2)n(O)c1=NCc1ccncc1	i	i	i	i	i	i
Cc1ccc(CSc2ncnc3c2cnn3Cc2ccccc2)cc1	i	i	i	i	64.8	i
O=C(/C=C\c1ccco1)Nc1nc(-c2ccc3ccccc3c2)cs1	i	i	i	i	62.8	i
O=[N+]([O-])c1nn(-c2ccc3c(c2)OCCO3)n(O)c1=NCc1ccc(F)cc1	i	i	i	i	i	61
COc1cc2c(cc1OC)-c1c(OC)c(OC)cc3ccnc(c13)C2=O	112.3	i	i	i	i	i
O=C(CC1C(=O)NCCN1Cc1ccc(-c2ccccc2)cc1)NC1CCC1 (stereo unspecified)	116.4	i	i	i	i	i
COc1ccc(NC(=O)c2ccc(COc3ccccc3OC)o2)cc1OC	i	i	i	i	i	i
Nc1ccccc1-c1nnc(SCC(=O)Nc2ccccc2OC(F)F)[nH]c1=O	i	i	nt	i	nt	nt
O=C(NCCc1c[nH]c2ccccc12)C(=O)c1c[nH]c2ccccc12	nt	111.8	i	i	i	i
COc1ccc(-c2noc(CN3CCN(c4ccccc4F)CC3)n2)cc1OC	i	i	i	i	i	i
SMILES	Beta cell apopt	CSC inhib	Calb FLC	Mdm2-MdmX inh	SKKanGAS inh	T cruzi repl
COc1cc(/C=N/Nc2nc(Nc3ccccc3)nc(N3CCCCC3)n2)ccc1OCC(=O)O	i	i	i	i	i	i
CCOC(=O)C1CCN(C(=O)c2ccccc2CCc2ccccc2)CC1	i	i	i	i	i	i
CC1(C)CC(NC(=O)c2ccc(Cl)c(Cl)c2)CC(C)(C)N1	nt	i	i	i	i	i
CN1CCN(NC(=O)Nc2cc(Cl)cc(Cl)c2)CC1	i	i	i	i	88	i
Cc1nn(CC(=O)c2ccc3c(c2)OCCO3)c(=O)c(C#N)c1C	i	i	nt	i	nt	nt
CCCn1c(=O)n(C)c(=O)c2c(SCC(=O)NCC(c3ccccc3)N(C)C)nc(CC(C)C)nc21 (stereo unspecified)	i	i	i	i	i	i
Cc1cc(C)nc(NC(=NCc2ccc3c(c2)OCO3)NC(=O)Nc2ccccc2)n1	i	i	122	i	nt	i
Oc1ccccc1N=N/C(=N/Nc1ccccc1O)c1ccccc1	i	i	i	i	i	i
Cc1cc(C(=O)N/N=C/c2ccc([N+](=O)[O-])s2)n[nH]1	nt	nt	i	i	109	57
CCOCCCNC(=O)/C(C#N)=C/c1ccc([N+](=O)[O-])o1	i	+	i	i	i	74.3
Cc1cc(C(=O)NCC(=O)OC(C(=O)Nc2cc(C(F)(F)F)ccc2Cl)c2ccccc2)ccc1[N+](=O)[O-] (stereo unspecified)	i	i	i	i	52.7	i
CN(C)c1ccc(/C=C/C(O)=C2/C(=O)N(C)C3(C)CC2c2ccccc2O3)cc1 (stereo unspecified)	i	i	i	nt	i	i
Cn1nc(C(=O)Nc2ccc3c(c2)OCCO3)c2ccccc2c1=O	i	nt	nt	i	nt	nt
CCOC(=O)CCCCCC(=O)Nc1ccc2c(c1)CC(=O)N([C@H](C)CO)C[C@@H](C)[C@H](CN(C)Cc1ccc3c(c1)OCO3)O2	i	nt	nt	i	nt	nt
CC(Sc1nnc(-c2cccnc2)o1)C(=O)NC1CCCCC1 (stereo unspecified)	i	i	nt	i	nt	nt
CCOc1cc(/C=N\NC(=O)c2ccc(NC(=O)C(C)(C)C)cc2)ccc1OC(=O)c1ccc(C)cc1	i	i	i	i	i	i
C[C@H]1c2cccc(O)c2C(O)=C2C(=O)[C@]3(O)C(O)=C(C(N)=O)C(=O)[C@@H](N(C)C)[C@@H]3[C@@H](O)[C@@H]21	i	i	nt	i	97	i
COc1cc(OC)cc(-c2cc3nc4c(c(N5CCN(c6ncccn6)CC5)n3n2)CCCC4)c1	i	i	i	i	?	60
CSc1ccccc1NC(=O)COC(=O)c1cnc(C)cn1	i	i	nt	i	nt	nt
CCCNC(=O)C(Cc1ccc(C(F)(F)P(=O)(OCC)OCC)cc1)NC(=O)c1ccc(C#N)cc1 (stereo unspecified)	i	i	nt	i	nt	nt
C/C(=N\Nc1ccc(F)cc1F)c1ccc(Br)s1	i	i	102.2	i	i	i
Cc1ccc([C@H]2C(C(=O)O)=CC[C@@H](c3ccc(Cl)c(Cl)c3)N2S(=O)(=O)c2ccc(C)cc2)cc1	nt	nt	nt	i	nt	nt
O=C(O)CN1C(=O)/C(=C\c2cc(Br)ccc2OCc2ccc([N+](=O)[O-])cc2)SC1=S	i	i	i	i	i	i
CC(C(=O)N1CCc2ccccc21)N1CCN(Cc2ccccc2)CC1 (stereo unspecified)	i	i	i	i	i	55.9
COc1ccccc1NC(=O)Cc1csc(NC(=S)Nc2ccc(C)cc2)n1	i	i	i	i	58	i
SMILES	Beta cell apopt	CSC inhib	Calb FLC	Mdm2-MdmX inh	SKKanGAS inh	T cruzi repl
Cc1cccc(C(=O)NNC(=O)c2c(O)c3ccccc3n(C)c2=O)c1	i	i	i	i	88	i
O=C(Nc1cccnc1)c1ccc(N2CCOCC2)c([N+](=O)[O-])c1	i	i	i	i	i	i
NC(=O)c1nsc(C(=O)N(Cc2cccnc2)C(C(=O)NCc2ccc(F)cc2)c2ccc(F)cc2)c1N (stereo unspecified)	i	i	i	i	i	i
CN1CCN(S(=O)(=O)c2ccc(N3CCN(c4ccc(O)cc4)CC3)c([N+](=O)[O-])c2)CC1	i	i	i	i	i	i
O=C1NC2(CCCCCC2)C(=O)N1Cc1cccc([N+](=O)[O-])c1	nt	nt	i	i	i	i
COc1ccc2c(COC(=O)c3cccc(S(=O)(=O)NCC(C)C)c3)cc(=O)oc2c1	i	i	i	i	i	i
CC(C)Sc1nsc2nc(=O)c(/C=C3\C=Nc4ccccc43)c(N)n12	i	i	i	i	73.9	i
COC(=O)C1=CN(Cc2ccc(OC)c(OC)c2)C=C(C(=O)OC)C1c1cccc(OC)c1OC	i	i	i	i	i	61.3
C[C@@H](C(=O)N1CCN(Cc2ccc3c(c2)OCO3)CC1)n1nnc2ccccc2c1=O	i	i	i	i	i	i

Bioassay records deposited in PubChem by several laboratories.
